test: Toxicity liver stage against HepG2, at 10uM; assay type: cell-based; parameters: test concentration 10 uM, cell line HepG2-A16-CD81EGFP; settings: human, HepG2-A16-CD81EGFP cells; read-out: INHIBITION
Method in brief: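 Uninfected HepG2-A16-CD81EGFP cells, 3 × 10^3 per well, 1536-well, plated on prespotted compound at 10 μM final, parasite-free screening media added to match infected plates; puromycin 10 μM positive, DMSO 0.5% negative; run in parallel with 48 h PbLuc assay at 37 °C, 5% CO2; viability by CellTiter-Glo luminescence, normalized to controls.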

In order of falling cytotoxicity at 10 µM:
1. CCOCCCNC(=O)C(NC(=O)Cc1cccs1)c1ccc(C)cc1 (stereo not given)  13.2%
2. CCc1ccc(C(O)CN2CCN(c3cccc(OC)c3)CC2)cc1 (stereo not given)  11.2%
3. Cc1cc(C(=O)N2CCCC3(CNC(=O)O3)C2)c2c(C)nn(C)c2n1 (stereo not given)  10.8%
4. CN(CCCOc1ccccc1)C(=O)c1csc(-c2nnc[nH]2)n1  10.4%
5. Cc1cccc(CC(=O)N2CCOCC2c2c(C)n[nH]c2C)c1 (stereo not given)  9.18%
6. CSCc1noc(CNC(=O)C2CCN(C3CCCCC3)CC2)n1  8.45%
7. Cc1cnc(N2CCC3(CC2)CN(c2ccsc2)C(=O)CO3)nc1  7.34%
8. Cc1ccc(F)c(NC(=O)CCC(=O)N(C)Cc2nc(C)c[nH]2)c1  7.05%
9. CC(NCCn1cccn1)c1cc(F)ccc1F (stereo not given)  6.33%
10. Cc1csc2c(C3CCN(CCOc4ccccc4F)CC3)nc(C)n12  5.89%
11. CCc1nc(CN2CCCN(C(=O)c3ccco3)CC2)cs1  5.03%
12. COc1ccc(N2CCOCC3(CCCN(c4cnccn4)C3)C2)cc1 (stereo not given)  4.29%
13. CNc1nc(N2CCN(Cc3ccsc3)C(CCO)C2)nc2c1CCC2 (stereo not given)  3.96%
14. O=C(c1c[nH]nn1)N1CCCC1C1CCCCC1 (stereo not given)  3.81%
15. CSc1ccc(C(C(=O)O)N2CCC(CO)CC2)cc1 (stereo not given)  3.68%
16. Cc1nnc(CN2CCCC2c2ccsc2)o1 (stereo not given)  3.22%
17. CC(C)n1nc(Cn2cccc2)c2c1CN(Cc1ccoc1)C2  1.49%
18. CCc1ncc(C(=O)N2CCn3c(CC)nnc3C2)s1  1.03%
19. N#CCCn1cnc2c(F)cc(Br)cc2c1=O  0.997%
20. Cc1c[nH]c(CN2CCCCC2CCn2ccnc2C)c(C)c1=O (stereo not given)  0.585%
21. CCn1cc(NC(=O)C2CCN(Cc3nc(C(C)C)no3)CC2)cn1  0.449%
22. CC(C)(NCCCOc1ccc(C#N)cc1)c1nccs1  -0.476%
23. CCc1nsc(N2CCCN(C(=O)COc3ccccc3)CC2)n1  -1.74%
24. CC(=O)Nc1nc(C(=O)N2CCCC(n3nc(C)nc3C)C2)cs1 (stereo not given)  -2.06%
25. O=C(Nc1ccc(CC(=O)N2CCSCC2)cc1)NC1CC1  -2.42%
26. COc1ccc(-n2ncc(C(C)NC3CCSCC3)c2C)cc1 (stereo not given)  -4.57%
27. Cc1cccc(C)c1Oc1ncccc1CNC(=O)C1COC(=O)N1 (stereo not given)  -4.65%
28. Cc1cc2cc(CNC3CCN(CC(=O)N(C)C)CC3)oc2cc1C  -5.95%
29. Cc1nccc(-c2cccc(NCC(=O)N3CCCC(C)C3)c2)n1 (stereo not given)  -6.27%
30. CCOCCC(=O)N1CCc2cccc(S(=O)(=O)N3CCOCC3)c2C1  -7.41%
31. CC(C)c1ccc(CCC(=O)N(C)C2CCN(C)C2=O)cc1 (stereo not given)  -7.79%
32. CN(C)CCN1CCO[C@H]2CCN(C(=O)c3cccs3)CC[C@@H]21  -8.32%
33. Cc1nnc([C@H]2C[C@H]3OCC[C@H]3N(S(=O)(=O)N(C)C)C2)o1  -8.44%
34. O=C(NCC1CCCN1Cc1ccccc1)NCC1(O)CCC1 (stereo not given)  -9.17%
35. Clc1cccc(C(CNCc2ccccn2)N2CCOCC2)c1 (stereo not given)  -12%
36. O=C(c1ccncc1)N1CCC2(CC1)CCN(C(=O)c1cccnc1)C2  -93%
37. Cc1cnc(N2CCc3c(c(COc4cncnc4)nn3C)C2)nc1  -98.8%
38. COCC1CN(CCOc2ccc(Cl)cc2)Cc2c1cnn2C (stereo not given)  -102%
39. O=C(O)[C@]12CCCN(CC3CCOC3)C[C@H]1CN(c1ncccn1)C2 (stereo not given in full)  -104%
40. CN1CCCN(C(=O)c2ccnn2-c2ccc3ccccn23)CC1  -107%
41. CCCS(=O)(=O)N1C[C@@H](c2ccccc2)[C@@]2(CCNC2=O)C1  -109%
42. CN(C)CCN1C[C@@H]2CN(S(=O)(=O)c3ccccc3)C[C@@H]2C1=O  -112%
43. CN(C)c1ncc(CNC2CC(=O)N(CCc3cccc(Cl)c3)C2)s1 (stereo not given)  -132%
44. OCC(O)CSCc1ccc(Cl)cc1Cl (stereo not given)  -148%
45. CC(C)CO[C@H]1CN(S(=O)(=O)c2cn(C)cn2)[C@@H]2CCCO[C@H]12  -148%
